Test results reported in ChEMBL document CHEMBL3414528, “Novel naftopidil-related derivatives and their biological effects as alpha1-adrenoceptors antagonists and antiproliferative agents” (Eur J Med Chem, 2015).

How the values were obtained:
Rattus norvegicus [1] = species: Rattus norvegicus; experiment: Selectivity ratio for Sprague-Dawley rat thoracic aorta adrenergic alpha-1D receptor to Sprague-Dawley rat spleen adrenergic alpha-1B receptor; type: tissue-based
[2] = molecular target: T1, Alpha-1A adrenergic receptor (Rattus norvegicus, UniProt P43140); experiment: Antagonist activity at Sprague-Dawley rat prostatic vas deferens adrenergic alpha-1A receptor after 20 mins; conditions: read-out: pA2 (converted)
T1 sequence (P43140 whole entry): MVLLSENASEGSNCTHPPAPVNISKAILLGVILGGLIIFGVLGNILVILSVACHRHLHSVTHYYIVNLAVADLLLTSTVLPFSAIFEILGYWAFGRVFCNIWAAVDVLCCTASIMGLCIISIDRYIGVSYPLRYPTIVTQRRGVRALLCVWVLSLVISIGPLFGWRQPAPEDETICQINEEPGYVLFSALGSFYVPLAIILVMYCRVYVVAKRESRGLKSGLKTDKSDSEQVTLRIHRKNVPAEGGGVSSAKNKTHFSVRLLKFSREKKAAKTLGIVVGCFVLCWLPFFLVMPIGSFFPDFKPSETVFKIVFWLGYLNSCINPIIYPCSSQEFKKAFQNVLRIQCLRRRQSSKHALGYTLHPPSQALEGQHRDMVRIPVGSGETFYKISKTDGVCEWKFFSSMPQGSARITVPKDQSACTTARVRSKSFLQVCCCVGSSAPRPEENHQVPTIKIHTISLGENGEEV
How it was run: (§1)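 Isolated rat tissues (prostatic vas deferens, spleen, thoracic aorta) contracted with cumulative norepinephrine; concentration-response curves recorded in presence of increasing antagonist concentrations, antagonism read as rightward curve shift. Mean ± SEM of five to eight separate experiments.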

[3] = molecular target: T2, Alpha-1B adrenergic receptor (Rattus norvegicus, UniProt P15823); experiment: Antagonist activity at Sprague-Dawley rat spleen adrenergic alpha-1B receptor after 20 mins; conditions: read-out: pA2 (converted); how it was run: as §1
T2 sequence (P15823 whole entry): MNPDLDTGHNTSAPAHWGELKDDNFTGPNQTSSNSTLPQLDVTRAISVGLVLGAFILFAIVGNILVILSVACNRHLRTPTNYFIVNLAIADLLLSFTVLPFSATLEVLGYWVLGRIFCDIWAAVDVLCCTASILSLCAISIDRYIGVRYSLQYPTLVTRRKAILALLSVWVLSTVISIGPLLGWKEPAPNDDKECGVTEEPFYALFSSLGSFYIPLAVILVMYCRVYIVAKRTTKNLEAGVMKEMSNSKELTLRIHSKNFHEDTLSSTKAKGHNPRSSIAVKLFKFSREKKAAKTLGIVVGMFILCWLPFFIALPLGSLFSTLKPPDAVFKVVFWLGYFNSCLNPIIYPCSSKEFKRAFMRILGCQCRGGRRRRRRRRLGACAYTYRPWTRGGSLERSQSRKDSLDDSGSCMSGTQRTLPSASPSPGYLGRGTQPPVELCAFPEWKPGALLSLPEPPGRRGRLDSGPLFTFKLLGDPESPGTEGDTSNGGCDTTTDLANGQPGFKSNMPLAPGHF

DU-145 [4] = experiment: Cytotoxicity against human DU145 cells after 48 hrs by WST-8 assay; type: functional, cell-based; conditions: DU-145, 48 h
Rattus norvegicus [5] = species: Rattus norvegicus; experiment: Selectivity ratio for Sprague-Dawley rat prostatic vas deferens adrenergic alpha-1A receptor to Sprague-Dawley rat spleen adrenergic alpha-1B receptor
LNCaP = experiment: Cytotoxicity against human LNCAP cells after 48 hrs by WST-8 assay; type: functional, cell-based
Rattus norvegicus [6] = species: Rattus norvegicus; experiment: Selectivity ratio for Sprague-Dawley rat thoracic aorta adrenergic alpha-1D receptor to Sprague-Dawley rat prostatic vas deferens adrenergic alpha-1A receptor
[7] = Cytotoxicity against human PC3 cells after 48 hrs by WST-8 assay; type: functional, cell-based; conditions: PC-3, 48 h
[8] = molecular target: T3, Alpha-1D adrenergic receptor (Rattus norvegicus, UniProt P23944); experiment: Antagonist activity at Sprague-Dawley rat thoracic aorta adrenergic alpha-1D receptor after 20 mins; conditions: read-out: pA2 (converted); how it was run: as §1
T3 sequence (P23944 whole entry): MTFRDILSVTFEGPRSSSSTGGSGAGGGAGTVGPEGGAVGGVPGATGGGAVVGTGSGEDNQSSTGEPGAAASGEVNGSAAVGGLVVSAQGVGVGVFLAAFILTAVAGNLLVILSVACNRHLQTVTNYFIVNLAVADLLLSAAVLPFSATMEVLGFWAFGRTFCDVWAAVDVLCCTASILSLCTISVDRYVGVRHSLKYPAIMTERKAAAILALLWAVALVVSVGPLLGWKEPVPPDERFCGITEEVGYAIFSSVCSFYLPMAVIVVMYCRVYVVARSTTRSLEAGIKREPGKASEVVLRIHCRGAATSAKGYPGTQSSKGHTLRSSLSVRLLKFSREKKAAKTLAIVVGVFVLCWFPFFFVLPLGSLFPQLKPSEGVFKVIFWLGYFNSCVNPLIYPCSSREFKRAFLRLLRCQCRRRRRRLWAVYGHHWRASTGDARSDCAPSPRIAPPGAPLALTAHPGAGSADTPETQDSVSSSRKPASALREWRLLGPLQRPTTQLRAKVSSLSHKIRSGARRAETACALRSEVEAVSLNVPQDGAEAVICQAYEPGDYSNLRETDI

[9] = Cytotoxicity against human PC3 cells; type: functional, cell-based; conditions: PC-3
DU-145 [10] = experiment: Cytotoxicity against human DU145 cells; type: functional, cell-based

SMILES	Kb [2] [nM]	Kb [3] [nM]	Kb [8] [nM]	Ratio (Rattus norvegicus [1])	IC50 (DU-145 [4]) [nM]	Ratio (Rattus norvegicus [5])	IC50 (LNCaP) [nM]	Ratio (Rattus norvegicus [6])	IC50 [7] [nM]	IC50 [9] [nM]	IC50 (DU-145 [10]) [nM]
COc1ccccc1N1CCN(CCCNC(=O)c2cc3cc(Cl)ccc3[nH]2)CC1	47.9	257	19.5	13.2	47000	5.4	28400	2.5	36900	–	–
COc1cc2nc(N3CCN(C(=O)C4COc5ccccc5O4)CC3)nc(N)c2cc1OC (stereo not drawn) [DOXAZOSIN]	–	–	–	–	–	–	–	–	> 50000	–	–
COc1ccccc1N1CCN(CCCNC(=O)c2cc3cccc([N+](=O)[O-])c3[nH]2)CC1	58.9	646	28.2	22.9	–	11	–	2.1	–	–	–
COc1ccccc1N1CCN(CCCNC(=O)c2cc3cc(O)ccc3[nH]2)CC1	55	155	26.9	5.6	–	2.8	–	2	–	–	–
COc1ccc2[nH]c(C(=O)NCCCN3CCN(c4ccccc4OC)CC3)cc2c1	77.6	1450	58.9	24.5	–	18.6	–	1.3	–	–	–
COc1ccccc1N1CCN(CC(O)COc2cccc3ccccc23)CC1 (stereo not drawn) [NAFTOPIDIL]	33.1	178	11.7	15.1	> 50000	5.4	> 50000	2.8	> 50000	33200	22200
COc1cc2nc(N3CCN(C(=O)C4CCCO4)CC3)nc(N)c2cc1OC (stereo not drawn) [TERAZOSIN]	–	2.57	1.48	–	–	–	–	–	–	–	–

Further lines, with some results ahead:

Kb [2] [nM]	Kb [3] [nM]	Kb [8] [nM]	SMILES	Ratio (Rattus norvegicus [1])	IC50 (DU-145 [4]) [nM]	Ratio (Rattus norvegicus [5])	IC50 (LNCaP) [nM]	Ratio (Rattus norvegicus [6])	IC50 [7] [nM]	IC50 [9] [nM]	IC50 (DU-145 [10]) [nM]
12.6	95.5	5.13	COc1ccccc1N1CCN(CCCNC(=O)CCCc2c[nH]c3ccccc23)CC1	18.6	> 100000	7.6	52300	2.5	> 100000	–	–
26.3	123	11.7	COc1ccccc1N1CCN(CCCNC(=O)c2ccc3[nH]ccc3c2)CC1	10.5	–	4.7	–	2.2	–	–	–
7.94	513	5.25	COc1ccccc1N1CCN(CCCNC(=O)Cc2c[nH]c3ccccc23)CC1	97.7	–	64.6	–	1.5	–	–	–
52.5	166	5.5	COc1ccccc1N1CCN(CCCNC(=O)c2cn(C)c3ccccc23)CC1	30.2	–	3.2	–	9.6	–	–	–
195	219	34.7	COc1ccccc1N1CCN(CCCNC(=O)CCc2c[nH]c3ccccc23)CC1	6.3	–	1.1	–	5.6	–	–	–
69.2	209	15.1	COc1ccccc1N1CCN(CCCNC(=O)c2cc3ccc(Br)cc3[nH]2)CC1	13.8	39300	3	26700	4.6	31200	–	–
